Test results as given in ChEMBL document CHEMBL4130602, “Rearranged Phloroglucinol-Monoterpenoid Adducts from Callistemon rigidus” (J Nat Prod, 2018).

What follows are compounds tested on RAW264.7 (assay: Antiinflammatory activity in mouse RAW264.7 cells assessed as inhibition of LPS-induced nitric oxide production pretreated for 1 hr followed by LPS stimulation measured after 24 hrs by griess assay).
Type: functional, cell-based
Outline: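 Compound added 1 h before lipopolysaccharide, then 24 h incubation. Culture supernatant mixed with Griess reagent, 10 min at room temperature; absorbance read at 550 nm, nitrite quantified from NaNO2 standard curve. Run in triplicate.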

| IC50 | SMILES |
| --- | --- |
| 15.3 µM | CC[C@H](C)C(=O)c1c(O)cc(OC)c2c1O[C@@]1(C)[C@@H]2C[C@H](C(C)C)[C@H]1C=O |
| > 50 µM | COc1cc(O)c(C(=O)CC(C)C)c2c1[C@@H]1C[C@H](C(C)C)C=C[C@]1(C)O2 |
| > 50 µM | COc1cc(O)c(C(=O)C(C)C)c2c1[C@H]1C[C@H](C(C)C)[C@H]3O[C@H]3[C@@]1(C)O2 |
| > 50 µM | CC[C@H](C)C(=O)c1c(O)cc(OC)c2c1O[C@@]1(C)[C@@H]2C[C@H](C(C)C)[C@H]2O[C@H]21 |
| > 50 µM | CC[C@H](C)C(=O)c1c(O)cc(OC)c2c1O[C@]1(C)C=C[C@@H](C(C)C)C[C@H]21 |
| > 50 µM | COc1cc(O)c(C(=O)C(C)C)c2c1[C@@H]1[C@@H](C(C)C)CC=C(C)[C@@H]1O2 |
| > 50 µM | COc1cc(O)c(C(=O)C(C)C)c2c1[C@H]1C[C@H](C(C)C)C=C[C@@]1(C)O2 |
| > 50 µM | COc1cc(O)c(C(=O)CC(C)C)c2c1[C@H]1C[C@H](C(C)C)C=C[C@@]1(C)O2 |
| 17.7 µM | COc1cc(O)c(C(=O)C(C)C)c2c1[C@H]1C[C@H](C(C)C)[C@@H](C=O)[C@@]1(C)O2 |
| 21.1 µM | COc1ccc2c(c1)c(CC(=O)O)c(C)n2C(=O)c1ccc(Cl)cc1 [INDOMETHACIN] |
